Test results as given in ChEMBL document CHEMBL3124885, “Discovery of 7-tetrahydropyran-2-yl chromans: β-site amyloid precursor protein cleaving enzyme 1 (BACE1) inhibitors that reduce amyloid β-protein (Aβ) in the central nervous system” (J Med Chem, 2014).

Legend:
[1] = Drug uptake in Hartley guinea pig CSF at 100 mg/kg, po measured at 3 hrs; type: ADME, organism-based, Cavia porcellus, Cerebrospinal fluid; parameters: dose 100 mg/kg, route oral; conditions: read-out: Drug uptake
Procedure, shortened: (§1)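 Male Hartley guinea pigs, oral dosing (CMC/Tween/citrate suspension or PEG/EtOH/H₂O solution), six or eight animals per cohort; CSF drug concentration (nM) measured at each time point.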

[2] = Drug uptake in Hartley guinea pig CSF at 60 mg/kg, po measured at 5 hrs; type: ADME, organism-based, Cavia porcellus, Cerebrospinal fluid; parameters: dose 60 mg/kg, route oral; conditions: read-out: Drug uptake; procedure, shortened: as §1
[3] = Drug uptake in Hartley guinea pig CSF at 30 mg/kg, po measured at 3 hrs; type: ADME, organism-based, Cavia porcellus, Cerebrospinal fluid; parameters: dose 30 mg/kg, route oral; conditions: read-out: Drug uptake; procedure, shortened: as §1
[4] = Ratio of unbound drug level in brain to plasma in Hartley guinea pig at 100 mg/kg, po measured at 3 hrs; type: ADME, organism-based, Cavia porcellus; parameters: dose 100 mg/kg, route oral; conditions: brain and plasma (unbound), read-out: K(p,uu,brain)
Procedure, shortened: (§2)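 Male Hartley guinea pigs given single oral doses of 30, 60 or 100 mg/kg in 1% CMC/0.5% Tween/5 mM citrate in H₂O, 6–8 animals per cohort. Plasma, brain and CSF sampled at 1–12 h; free brain to free plasma ratio computed.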

[5] = Ratio of unbound drug level in brain to plasma in Hartley guinea pig at 60 mg/kg, po measured at 5 hrs; type: ADME, organism-based, Cavia porcellus; parameters: dose 60 mg/kg, route oral; conditions: brain and plasma (unbound), read-out: K(p,uu,brain); procedure, shortened: as §2
[6] = Fraction unbound in Hartley guinea pig brain at 100 mg/kg, po measured at 3 hrs; type: ADME, organism-based, Cavia porcellus; parameters: dose 100 mg/kg, route oral; conditions: in vivo
[7] = Fraction unbound in Hartley guinea pig brain at 60 mg/kg, po measured at 5 hrs; type: ADME, organism-based, Cavia porcellus; parameters: dose 60 mg/kg, route oral; conditions: in vivo
[8] = Fraction unbound in Hartley guinea pig brain at 30 mg/kg, po measured at 3 hrs; type: ADME, organism-based, Cavia porcellus; parameters: dose 30 mg/kg, route oral; conditions: in vivo
[9] = Unbound plasma concentration in Hartley guinea pig at 100 mg/kg, po measured at 3 hrs; type: ADME, organism-based, Cavia porcellus; parameters: dose 100 mg/kg, route oral; conditions: in vivo
Procedure, shortened: (§3)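 Male Hartley guinea pigs were dosed orally at 30, 60 or 100 mg/kg, with six or eight animals per cohort. The vehicle was either a suspension in 1% CMC/0.5% Tween/5 mM citrate in H₂O or a 40/10/50 PEG/EtOH/H₂O solution, depending on compound. Unbound plasma concentration was sampled at 1–12 h post-dose alongside brain, CSF and CSF Aβ₁₋₄₀.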

[10] = Unbound plasma concentration in Hartley guinea pig at 60 mg/kg, po measured at 12 hrs; type: ADME, organism-based, Cavia porcellus; parameters: dose 60 mg/kg, route oral; conditions: in vivo; procedure, shortened: as §3
[11] = Unbound plasma concentration in Hartley guinea pig at 60 mg/kg, po measured at 8 hrs; type: ADME, organism-based, Cavia porcellus; parameters: dose 60 mg/kg, route oral; conditions: in vivo; procedure, shortened: as §3
[12] = Unbound plasma concentration in Hartley guinea pig at 60 mg/kg, po measured at 5 hrs; type: ADME, organism-based, Cavia porcellus; parameters: dose 60 mg/kg, route oral; conditions: in vivo; procedure, shortened: as §3
[13] = Drug uptake in cynomolgus monkey CSF at 0.5 mg/kg, iv and 100 mg/kg, po measured at 4 hrs; type: ADME, organism-based, Macaca fascicularis, Cerebrospinal fluid; conditions: read-out: Drug uptake
Procedure, shortened: (§4)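 Female cynomolgus monkeys, 3 per dosing route; iv formulation PEG400/EtOH/water (40/10/50) solution; oral suspension in 1% CMC, 0.5% Tween 80, 5 mM citrate buffer; CSF concentration measured.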

[14] = Drug uptake in cynomolgus monkey CSF at 0.5 mg/kg, iv and 100 mg/kg, po measured at 2 hrs; type: ADME, organism-based, Macaca fascicularis, Cerebrospinal fluid; conditions: read-out: Drug uptake; procedure, shortened: as §4
Plasma [15] = assay: Unbound plasma concentration in cynomolgus monkey at 0.5 mg/kg, iv and 100 mg/kg, po measured at 4 hrs; type: ADME, organism-based, Macaca fascicularis; conditions: in vivo
Procedure, shortened: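 Female cynomolgus monkeys, three per dosing route, received 0.5 mg/kg iv and 100 mg/kg po. Unbound plasma concentration was reported at 2 h and 4 h post-dose.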

[16] = Drug uptake in Hartley guinea pig CSF at 60 mg/kg, po measured at 3 hrs; type: ADME, organism-based, Cavia porcellus, Cerebrospinal fluid; parameters: dose 60 mg/kg, route oral; conditions: read-out: Drug uptake; procedure, shortened: as §1
[17] = Ratio of unbound drug level in brain to plasma in Hartley guinea pig at 60 mg/kg, po measured at 1 hr; type: ADME, organism-based, Cavia porcellus; parameters: dose 60 mg/kg, route oral; conditions: brain and plasma (unbound), read-out: K(p,uu,brain); procedure, shortened: as §2
[18] = Fraction unbound in Hartley guinea pig brain at 60 mg/kg, po measured at 1 hr; type: ADME, organism-based, Cavia porcellus; parameters: dose 60 mg/kg, route oral; conditions: in vivo
[19] = Fraction unbound in Hartley guinea pig brain at 60 mg/kg, po measured at 3 hrs; type: ADME, organism-based, Cavia porcellus; parameters: dose 60 mg/kg, route oral; conditions: in vivo
[20] = Unbound plasma concentration in Hartley guinea pig at 60 mg/kg, po measured at 1 hr; type: ADME, organism-based, Cavia porcellus; parameters: dose 60 mg/kg, route oral; conditions: in vivo; procedure, shortened: as §3
[21] = Cmax in cynomolgus monkey CSF at 100 mg/kg, po measured at 2 hrs; type: ADME, organism-based, Macaca fascicularis, Cerebrospinal fluid; parameters: dose 100 mg/kg, route oral
[22] = Ratio of unbound drug level in brain to plasma in Sprague-Dawley rat at 60 mg/kg, po measured at 12 hrs; type: ADME, organism-based; parameters: dose 60 mg/kg, route oral; conditions: brain and plasma (unbound), read-out: K(p,uu,brain)
Procedure, shortened: (§5)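 Male Sprague–Dawley rats dosed 60 mg/kg po in 1% CMC/0.5% Tween/5 mM citrate in H₂O; plasma, brain and CSF taken at 1, 3, 5, 8 and 12 h; unbound plasma and brain levels and their ratio determined.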

[23] = Ratio of unbound drug level in brain to plasma in Sprague-Dawley rat at 60 mg/kg, po measured at 8 hrs; type: ADME, organism-based; parameters: dose 60 mg/kg, route oral; conditions: brain and plasma (unbound), read-out: K(p,uu,brain); procedure, shortened: as §5
[24] = Ratio of unbound drug level in brain to plasma in Sprague-Dawley rat at 60 mg/kg, po measured at 5 hrs; type: ADME, organism-based; parameters: dose 60 mg/kg, route oral; conditions: brain and plasma (unbound), read-out: K(p,uu,brain); procedure, shortened: as §5
Brain [25] = assay: Fraction unbound in Sprague-Dawley rat brain at 60 mg/kg, po measured at 5 hrs; type: ADME, organism-based; parameters: dose 60 mg/kg, route oral; conditions: in vivo; procedure, shortened: as §5
[26] = Drug uptake in Sprague-Dawley rat CSF at 60 mg/kg, po measured at 3 hrs; type: ADME, organism-based, Cerebrospinal fluid; parameters: dose 60 mg/kg, route oral; conditions: read-out: Drug uptake
Procedure, shortened: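 Male Sprague−Dawley rats dosed orally at 60 mg/kg in 1% CMC/0.5% Tween/5 mM citrate in H₂O; CSF compound concentration (nM) at 1–12 h.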

[27] = Ratio of unbound drug level in brain to plasma in Sprague-Dawley rat at 60 mg/kg, po measured at 3 hrs; type: ADME, organism-based; parameters: dose 60 mg/kg, route oral; conditions: brain and plasma (unbound), read-out: K(p,uu,brain); procedure, shortened: as §5
Plasma [28] = assay: Unbound plasma concentration in Sprague-Dawley rat at 60 mg/kg, po measured at 3 hrs; type: ADME, organism-based; parameters: dose 60 mg/kg, route oral; conditions: in vivo
Procedure, shortened: (§6)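 Male Sprague-Dawley rats were given a single 60 mg/kg oral dose in 1% CMC/0.5% Tween/5 mM citrate in H₂O. Free plasma concentration was determined at 1, 3, 5, 8 and 12 h. Brain, CSF and CSF Aβ₁₋₄₀ were sampled at the same times.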

Plasma [29] = assay: Unbound plasma concentration in Sprague-Dawley rat at 60 mg/kg, po measured at 1 hr; type: ADME, organism-based; parameters: dose 60 mg/kg, route oral; conditions: in vivo; procedure, shortened: as §6
Rattus norvegicus = assay: Hepatic clearance in Sprague-Dawley rat at 3 mg/kg, iv; type: ADME, organism-based, Liver; parameters: dose 3 mg/kg, route intravenous; conditions: in vivo
Procedure, shortened: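 Male Sprague–Dawley rats, 3 per cohort, iv 3 mg/kg in 30% captisol/5 mM citrate in saline; po 60 mg/kg in 1% CMC/0.5% Tween/5 mM citrate in H₂O.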

[30] = Intrinsic clearance in Sprague-Dawley rat hepatocytes at 2 uM after 60 to 120 mins; type: ADME, cell-based, Hepatocyte; conditions: read-out: CLH
[31] = Dissociation constant, pKa of the compound by parallel capillary electrophoresis method; type: physicochemical
Procedure, shortened: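 pKa determined by a 24-point parallel capillary electrophoresis method, quantitation by UV absorbance at 229 nm.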

Brain [32] = assay: Fraction unbound in CD-1 mouse brain at 10 mg/kg, po measured at 1 hr; type: ADME, organism-based; parameters: dose 10 mg/kg, route oral; conditions: in vivo
Procedure, shortened: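 Male CD-1 mice, 3 per cohort, dosed 10 mg/kg orally; brains harvested at 1 and 4 h.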

Plasma [33] = assay: Unbound plasma concentration in CD-1 mouse at 3 mg/kg, iv and 10 mg/kg, po measured at 4 hrs; type: ADME, organism-based; conditions: in vivo
Procedure, shortened: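 Male CD-1 mice, 3 per cohort, dosed 3 mg/kg iv and 10 mg/kg po; plasma drawn at 1 and 4 h, brains harvested from oral groups only. Formulations varied by compound: 40% PEG 400/10% EtOH/50% H₂O; 30% captisol in H₂O; iv 50 mM citrate in saline (pH 4); po 1% CMC/0.5% Tween/5 mM citrate in H₂O.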

## CN1C(=O)[C@]2(N=C1N)c1cc(-c3cccnc3F)ccc1O[C@H]1CCOC[C@@H]12
[1]
  concentration at 3 h: 56 nM
[2]
  concentration at 5 h: 6.9 nM
[3]
  concentration at 3 h: 9.9 nM
[4]
  Kp uu at 3 h: 1.3
[5]
  Kp uu at 5 h: 1.7
[6]
  Drug uptake(free): 50 nM
[7]
  Drug uptake(free): 12 nM
[8]
  Drug uptake(free): 9.5 nM
[9]
  Cp(f): 38 nM
[10]
  Cp(f): < 3 nM
[11]
  Cp(f): < 3 nM
[12]
  Cp(f): 7 nM
[13]
  concentration at 4 h: 84 nM
[14]
  concentration at 2 h: 110 nM
Plasma [15]
  Cp(f): 1700 nM
[16]
  concentration at 3 h: 23 nM
[17]
  Kp uu at 1 h: 0.14
[18]
  Drug uptake(free): 19 nM
[19]
  Drug uptake(free): 34 nM
[20]
  Cp(f): 140 nM
[21]
  Cmax: 120 nM
[22]
  Kp uu at 12 h: 0.048
[23]
  Kp uu at 8 h: 0.049
[24]
  Kp uu at 5 h: 0.029
Brain [25]
  Drug uptake(free): 79 nM
[26]
  concentration at 3 h: 150 nM
[27]
  Kp uu at 3 h: 0.03
Plasma [28]
  Cp(f): 2200 nM
Plasma [29]
  Cp(f): 3100 nM
Rattus norvegicus
  CLH: 30 mL/min/kg
[30]
  CLint scaled at 2 µM: 35 mL/min/kg
[31]
  pKa: 5.8
Brain [32]
  Drug uptake(free): 24 nM
Plasma [33]
  Cp(f): 78 nM
